Data reported in ChEMBL document CHEMBL1909630, “Azaxanthene based selective glucocorticoid receptor modulators: design, synthesis, and pharmacological evaluation of (S)-4-(5-(1-((1,3,4-thiadiazol-2-yl)amino)-2-methyl-1-oxopropan-2-yl)-5H-chromeno[2,3-b]pyridin-2-yl)-2-fluoro-N,N-dimethylbenzamide (BMS-776532) and its methylene homologue …” (J Med Chem, 2011).

How the values were obtained:
[1] = Volume of distribution at steady state in Sprague-Dawley rat at 1 mg/kg, iv; assay type: ADME, organism-based; parameters: dose 1 mg/kg, route intravenous; conditions: in vivo, read-out: Vdss
Method in brief: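 Male Sprague-Dawley rats received a single intravenous (1 mg/kg) or oral (10 or 50 mg/kg) dose. Plasma pharmacokinetic parameters were derived from these profiles.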

Blood [2] = test: Antiinflammatory activity in human whole blood assessed as inhibition of IL-1beta-induced IL-8 production after overnight incubation by ELISA relative to Dexamethasone; assay type: functional
Method in brief: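 Whole blood from two donors per experiment was collected into ACD-A. Compounds were added and the blood was incubated about 20 h at 37 °C under 5% CO2. Blood was then stimulated for 5 h with LPS (final 100 ng/mL, for TNFα) or IL-1β (final 10 ng/mL, for IL-8). Plasma TNFα or IL-8 was measured by ELISA. Efficacy was expressed as % of dexamethasone, and values are means of at least two experiments.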

Rattus norvegicus [3] = test: Antiinflammatory activity in po dosed Freund's complete adjuvant-induced Lewis rat arthritis model assessed as reduction in paw swelling administered once daily for 21 days; assay type: functional; conditions: 504 h
Method in brief: (§1)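 Male Lewis rats were inoculated with Mycobacterium butyricum in incomplete Freund's adjuvant. Oral dosing was daily and preventative, running from day 0 to day 21. Onset and progression of arthritis were followed, and ED50 was estimated from the dose response.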

Blood [4] = test: Antiinflammatory activity in Sprague-Dawley rat whole blood assessed as inhibition of LPS-induced TNFalpha production
Glucocorticoid receptor [5] = target: T1, Glucocorticoid receptor (Homo sapiens, UniProt P04150); test: Transactivation activity at glucocorticoid receptor alpha human 13D3/Huh7 cells assessed as induction of TAT activity after 4 hrs by spectrophotometry; assay type: cell-based, Huh-7
T1 sequence (P04150 whole entry): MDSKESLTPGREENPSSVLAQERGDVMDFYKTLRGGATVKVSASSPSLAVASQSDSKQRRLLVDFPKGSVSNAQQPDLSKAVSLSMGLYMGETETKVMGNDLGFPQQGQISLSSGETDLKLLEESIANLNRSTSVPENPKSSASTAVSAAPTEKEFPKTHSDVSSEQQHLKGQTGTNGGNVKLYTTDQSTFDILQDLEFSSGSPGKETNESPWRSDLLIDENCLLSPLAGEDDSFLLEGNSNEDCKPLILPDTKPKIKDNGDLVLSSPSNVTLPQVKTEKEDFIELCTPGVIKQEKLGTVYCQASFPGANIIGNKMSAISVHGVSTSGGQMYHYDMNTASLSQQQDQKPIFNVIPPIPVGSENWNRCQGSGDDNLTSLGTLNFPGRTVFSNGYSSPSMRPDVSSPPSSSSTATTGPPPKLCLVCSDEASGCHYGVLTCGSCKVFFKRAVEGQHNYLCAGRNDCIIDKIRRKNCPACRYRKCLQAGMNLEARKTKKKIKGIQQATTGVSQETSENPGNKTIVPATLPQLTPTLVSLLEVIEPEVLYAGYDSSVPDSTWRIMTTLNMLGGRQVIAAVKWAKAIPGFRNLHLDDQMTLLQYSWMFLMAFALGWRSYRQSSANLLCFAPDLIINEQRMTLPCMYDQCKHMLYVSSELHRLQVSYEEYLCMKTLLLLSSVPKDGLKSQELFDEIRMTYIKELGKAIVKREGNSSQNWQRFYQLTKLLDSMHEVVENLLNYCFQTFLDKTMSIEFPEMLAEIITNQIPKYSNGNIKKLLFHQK

Rattus norvegicus [6] = test: Antiinflammatory activity in po dosed Freund's complete adjuvant-induced Lewis rat arthritis model assessed as reduction in progression of arthritis; assay type: functional, organism-based; method in brief: as §1
Androgen receptor = target: T2, Androgen receptor (Homo sapiens, UniProt P10275); test: Displacement of fluorescently labeled ligand from androgen receptor by fluorescence polarization assay
T2 sequence (P10275 whole entry): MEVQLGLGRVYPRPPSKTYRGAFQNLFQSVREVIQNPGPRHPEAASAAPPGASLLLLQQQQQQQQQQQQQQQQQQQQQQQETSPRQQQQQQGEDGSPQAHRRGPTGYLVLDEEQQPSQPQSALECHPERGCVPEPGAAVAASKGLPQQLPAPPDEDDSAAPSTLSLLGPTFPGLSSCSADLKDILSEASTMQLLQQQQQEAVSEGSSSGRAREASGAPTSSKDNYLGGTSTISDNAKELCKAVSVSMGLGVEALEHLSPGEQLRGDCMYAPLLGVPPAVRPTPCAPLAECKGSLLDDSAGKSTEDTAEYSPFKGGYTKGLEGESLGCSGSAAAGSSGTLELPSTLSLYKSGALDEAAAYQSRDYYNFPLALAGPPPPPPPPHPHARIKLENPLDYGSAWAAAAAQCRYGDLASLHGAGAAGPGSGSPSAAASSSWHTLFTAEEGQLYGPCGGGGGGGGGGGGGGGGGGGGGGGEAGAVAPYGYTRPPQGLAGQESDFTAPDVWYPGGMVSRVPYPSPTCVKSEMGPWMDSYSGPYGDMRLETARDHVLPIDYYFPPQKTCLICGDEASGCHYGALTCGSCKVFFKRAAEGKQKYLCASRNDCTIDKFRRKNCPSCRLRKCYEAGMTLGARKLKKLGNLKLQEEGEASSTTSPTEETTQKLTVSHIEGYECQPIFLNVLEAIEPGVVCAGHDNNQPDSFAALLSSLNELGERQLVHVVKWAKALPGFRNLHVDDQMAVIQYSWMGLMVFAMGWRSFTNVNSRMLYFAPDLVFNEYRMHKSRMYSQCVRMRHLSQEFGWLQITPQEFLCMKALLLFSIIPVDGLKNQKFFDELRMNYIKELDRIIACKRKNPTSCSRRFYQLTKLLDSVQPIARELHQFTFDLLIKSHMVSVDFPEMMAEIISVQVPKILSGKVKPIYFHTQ
Method in brief: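 Binding was measured by fluorescence polarization competition between compound and a fluorescent ligand for full-length receptor or ligand-binding domain. Values are means of at least two experiments.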

Glucocorticoid receptor [7] = target: T1, Glucocorticoid receptor; test: Transactivation activity at GR-alpha in human NP1 Hela cells assessed as induction of GAL4-DBD after 20 hrs by luciferase reporter gene assay; assay type: cell-based

Vd [1] | EC50 (Blood [4]) | EC50 (Glucocorticoid receptor [5]) | Ki (Androgen receptor) | EC50 (Glucocorticoid receptor [7]) | Structure (SMILES) | Imax (Blood [2]) | ED50 (Rattus norvegicus [3]) | Activity (Rattus norvegicus [6])
1 L/kg | 189 nM | 150 nM | > 5 µM | 242 nM | CN(C)C(=O)c1ccc(-c2ccc3c(n2)Oc2ccccc2[C@H]3C(C)(C)C(=O)Nc2nncs2)cc1F | 70% | 17 mg/kg | Dose-dependent effect
0.5 L/kg | 215 nM | 88 nM | > 5 µM | 98.5 nM | CCN(C)C(=O)c1ccc(-c2ccc3c(n2)Oc2ccccc2[C@@H]3C(C)(C)C(=O)Nc2nncs2)cc1F | 88% | 8 mg/kg | Dose-dependent effect
